Holding throughout (details): Aorta
The nature of test [1]: In vitro vasorelaxing effect evoked on endothelium-denuded rat aortic rings expressed as potency significantly different from respective control. It is filed as functional, tissue-based.
Test [2] can be described thus: In vitro vasorelaxing effect evoked on endothelium-denuded rat aortic rings expressed as percentage efficacy (%) recorded in the presence of 1 uM glibenclamide.
Test [3] in a line: In vitro maximal vasorelaxing effect evoked on endothelium-denuded rat aortic rings in the presence of 1 uM glibenclamide. It is filed as functional. A digest of the protocol: (§1)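 Glibenclamide 1 μM was added to endothelium-denuded male Wistar rat aortic rings before the 20 mM KCl contraction. Compound was then added cumulatively in 3-fold increasing concentrations, and relaxation was expressed relative to the KCl tone. Student t test against control, P < 0.05. Mean ± standard error, 5–10 experiments.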

Test [4] is described as follows: In vitro maximal vasorelaxation of endothelium-denuded rat aortic rings, expressed as percentage contractile tension. It is filed as functional. A digest of the protocol:
(§2)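 Thoracic aortic rings were taken from male normotensive Wistar rats (250–350 g) and equilibrated for 60 min. Rings relaxing ≥10% to ACh 10 μM after NE 1 μM precontraction were discarded. Rings were contracted with KCl 20 mM, then 3-fold increasing concentrations were added cumulatively. Efficacy is the maximal relaxation as % of KCl tone, or the response at the 0.1 mM limit concentration. Mean ± standard error of 5–10 experiments.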

A short description of test [5]: In vitro maximal vasorelaxing effect evoked on endothelium-denuded rat aortic rings was expressed as percentage contractile tension in the presence of 60 mM KCl.
Test [6] is described as follows: In vitro vasorelaxing effect evoked on endothelium-denuded rat aortic rings in the presence of 1 uM glibenclamide.
Test [7] in a line: In vitro vasorelaxing effect evoked on endothelium-denuded rat aortic rings in the presence of 1 uM glibenclamide. It is filed as functional, tissue-based. The method, boiled down:
as §1

The species named for test [8] is Rattus norvegicus. The experiment in a line: In vitro vasorelaxing effect evoked on endothelium-denuded rat aortic rings expressed as half reduction of the contractile tone; The compound was ineffective. It is filed as functional, tissue-based.
The species named for test [9] is Rattus norvegicus. The experiment in a line: In vitro maximal vasorelaxing effect evoked on endothelium-denuded rat aortic rings was expressed as percentage contractile tension; The compound was ineffective. It is filed as functional, tissue-based. The method, boiled down: as §2

Structures are written as SMILES.

The IC50 is the concentration needed to halve the response being measured. As a reminder, the Emax is the maximal effect, on the per cent scale that the assay sets. In test [1], `CC1(C)Sc2ccc(C(F)(F)F)cc2NC1=O` had an IC50 of 28.2 µM. Moreover, the Emax in test [2] came to 81%.

With `CC1(C)CN(C2=CCCC2=O)c2cc(Br)ccc2S1`, the Emax was 92% in [3], 99% in test [4] and 28% in [5]. The IC50 in [6] was 525 nM.

Take `CC1(C)CN(N2CCCC2=O)c2cc(Br)ccc2S1(=O)=O`: the maximal response (Emax) in test [4] was determined as 100%.

For the compound `CC1(C)CN(C2=CCCC2=O)c2cc([N+](=O)[O-])ccc2S1`, the IC50 in [7] was 417 nM. For the same compound, the Emax in test [3] was determined as 90%; in test [4] it was 98%; in test [5] it was 26%.

For `CC1(C)CN(C2=CCCC2=O)c2cc(C#N)ccc2S1`, the half-inhibitory concentration (IC50) in test [7] is 69.2 nM. In addition, the Emax in test [3] came out at 100%; in test [4] it was 95%; in test [5], 18%.

As to `CC1(C)CN(N2CCCC2=O)c2cc(Br)ccc2S1`, the IC50 in [7] is 2400 nM. For the same compound, the Emax in test [3] stood at 99%; in test [4] it was 100%; in [5], 30%.

On to `CC1(C)CN(NC(=O)c2cccc(F)c2)c2cc([N+](=O)[O-])ccc2S1`, for which the IC50 in test [7] was 302 nM. The Emax in [3] came out at 93%; in test [4], 91%; in test [5] it was 15%.

`CC1(C)CN(N2CCCCC2=O)c2cc(Br)ccc2S1` gave a maximal response (Emax) in test [4] of 100%.

Regarding `CC(=O)NN1CC(C)(C)Sc2ccc(Br)cc21`, the Emax in test [4] was determined as 100%.

For the compound `CC1(C)CN(NC(=O)c2cccc(F)c2)c2cc(Br)ccc2S1`, the maximal response (Emax) in test [3] worked out at 58%; in test [4], 95%.

`CC1(C)CN(N2CCCC2=O)c2cc(Br)ccc2[S+]1[O-]` (stereo not drawn) displayed a maximum response (Emax) in test [4] of 96%.

For `CC(=O)NN1CC(C)(C)Sc2ccc([N+](=O)[O-])cc21`, the IC50 in test [7] was 93.3 nM. Also, the maximal effect (Emax) in test [3] turned out to be 95%; in test [4] it was 92%; in [5] it was 24%.

In the case of `CC1(C)CN(N2CCCC2=O)c2cc(C#N)ccc2S1`, the maximal effect (Emax) in [4] was 98%.

Consider `CC1(C)CN(C2=CCCC2=O)c2cc(C(F)(F)F)ccc2S1`, for which the concentration for half-maximal inhibition (IC50) in test [7] was 437 nM. The Emax came out at 87% in test [3], 99% in test [4] and 35% in test [5].

Take `CC(=O)N1CC(C)(C)Sc2ccc([N+](=O)[O-])cc21`: the NE entry in the test listed under Rattus norvegicus [8] and in the test filed under Rattus norvegicus [9] was “Ineffective” each time.

In turn, `C=CCN1CC(C)(C)Sc2ccc(C(F)(F)F)cc21` came in with a maximum response (Emax) in test [4] of 97%.

Turning to `CC(=O)N1CC(C)(C)Sc2ccc(Br)cc21`, the Emax in test [4] amounted to 100%.

In test [4], `CC1(C)Oc2ccc(C#N)cc2[C@@H](N2CCCC2=O)[C@@H]1O` [LEVCROMAKALIM] gave a maximal effect (Emax) of 100%.

In [4], `CC1(C)CN(N2CCCC2=O)c2cc([N+](=O)[O-])ccc2S1` displayed a maximum response (Emax) of 91%.

The record behind these values is ChEMBL document CHEMBL1145991 (J Med Chem, 2003).
